Data from ChEMBL document CHEMBL1212813, “alpha-Amino-3-hydroxy-5-methyl-4-isoxazolepropionic acid (AMPA) antagonists: from bench to bedside” (J Med Chem, 2010).
In brackets after ≈: the same amount, converted by molar mass.

Key:
Mus musculus [1] = test: Anticonvulsant activity in ip dosed mouse assessed as inhibition of MES-induced tonic seizures; assay type: functional
[2] = Displacement of [3H]AMPA from AMPA receptor in rat cortical membrane in presence of cyclothiazide; assay type: cell membranes
[3] = Displacement of [3H]kainate from kainate receptor in rat cortical membrane; assay type: cell membranes
[4] = Displacement of [3H]AMPA from AMPA receptor in rat cortical membrane; assay type: cell membranes
Glutamate NMDA receptor [5] = test: Inhibition of NMDA receptor glycine site from rat cortical membrane
Glutamate NMDA receptor [6] = test: Inhibition of NMDA receptor glutamate site from rat cortical membrane
Rattus norvegicus = test: Anticonvulsant activity in po dosed rat assessed as inhibition of MES-induced tonic seizures; assay type: functional
[7] = Solubility of the compound at pH 7.4; assay type: physicochemical; settings: buffer
Glutamate NMDA receptor [8] = test: Displacement of [3H](E)-3-(2-carboxy-2-phenylvinyl)-4,6-dichloro-1H-indole-2-carboxylic acid from NMDA receptor glutamate site from rat cortical membrane
Mus musculus [9] = test: Anticonvulsant activity in po dosed mouse assessed as inhibition of MES-induced tonic seizures; assay type: functional
How it was run: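 Mice were dosed orally 2 h before maximal electroshock. The read-out was protection from tonic convulsions, and an ED50 was derived.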

## CN(C)S(=O)(=O)c1cc2c(N=O)c(O)[nH]c2c2c1CCCC2
Mus musculus [1]
  ED50: 30 mg/kg
[2]
  IC50: 150 nM
[3]
  IC50: 81000 nM

## CS(=O)(=O)Nn1c(=O)[nH]c2cc(Cl)ccc2c1=O
Mus musculus [1]
  ED50: 40 mg/kg

## O=[N+]([O-])c1ccc2nc(O)c(O)nc2c1
[4]
  Ki: 2000 nM

## Oc1nc2ccc(-n3ccnc3)cc2nc1O
[4]
  Ki: 1600 nM

## Oc1nc2ccccc2nc1O
[4]
  Ki: > 100000 nM

## N#Cc1ccc2nc(O)c(O)nc2c1
[4]
  Ki: 5000 nM

## Oc1nc2cc(-n3ccnc3)c(-n3ccnc3)cc2nc1O
[4]
  Ki: 820 nM

## O=P(O)(O)CNCc1cc(Br)cc2nc(O)c(O)nc12
[4]
  IC50: 2400 nM

## O=c1[nH]c2cc([N+](=O)[O-])cc(CNCP(=O)(O)O)c2[nH]c1=O
[4]
  IC50: 290 nM
Glutamate NMDA receptor [5]
  IC50: 1160 nM
Glutamate NMDA receptor [6]
  IC50: 490 nM
Rattus norvegicus
  ED50: 5 mg/kg
[7]
  solubility: 6600 µg/mL (≈ 20 mM)
[3]
  IC50: 4200 nM

## C[C@H](NCc1cc([N+](=O)[O-])cc2nc(O)c(O)nc12)P(=O)(O)O
[4]
  IC50: 170 nM
Glutamate NMDA receptor [8]
  IC50: 32 nM

## N#Cc1cc2c(cc1[N+](=O)[O-])=NC(=O)C(=O)N=2
[4]
  IC50: 300 nM
Glutamate NMDA receptor [5]
  IC50: 14000 nM
[3]
  IC50: 1500 nM

## CCC1(C)CC(=O)NC(=O)C1 [BEMEGRIDE]
Mus musculus [9]
  ED50: 23.9 mg/kg

## CN1CCc2cc3c(cc2[C@H]1[C@@H]1OC(=O)c2c1ccc1c2OCO1)OCO3 [BICUCULLINE]
Mus musculus [9]
  ED50: 14.6 mg/kg
